Where two headings read alike, the source gives them in different places.
Key:
[1] = test system: chymotrypsin-like activity of the proteasome; conditions: monkeys; i.v. for 5 consecutive days; multiple tissues; well tolerated; cited from earlier work
[2] = test system: chymotrypsin-like activity of the proteasome; conditions: rats; i.v. for 5 consecutive days; multiple tissues; well tolerated; cited from earlier work
[3] = test system: bortezomib-resistant MM cell lines; conditions: bortezomib-resistant MM cell lines and patient samples; cited from earlier work
[4] = test system: 20S chymotrypsin-like proteasome activity; format: in vivo, human
How it was run: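 Chymotrypsin-like proteasome activity in patient whole blood and PBMCs, read with a fluorogenic substrate. Samples: cycle 1 day 1 predose, 1 and 24 h postdose; predose and 1 h postdose on cycle 1 day 5 and day 1 of cycles 2 and 3. Dosing was i.v. push days 1–5 with 9-d rest. Percent activity is each sample's specific activity relative to cycle 1 day 1 predose. Mean ± SEM.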

[5] = test system: primary acute myeloid leukemia blasts; conditions: tested at nanomolar levels (0.1-100 nmol/L); cited from earlier work
[6] = preclinical studies; cited from earlier work

## CC(C)C[C@H](NC(=O)[C@H](CCc1ccccc1)NC(=O)CN1CCOCC1)C(=O)N[C@@H](Cc1ccccc1)C(=O)N[C@@H](CC(C)C)C(=O)[C@@]1(C)CO1 [carfilzomib]
[1]
  Proteasome (chymotrypsin-like activity) inhibition: > 80%
[2]
  Proteasome (chymotrypsin-like activity) inhibition: > 80%
[3]
  Proliferation and apoptosis: inhibited proliferation and induced apoptosis
[4]; during the 9-day rest period
  Recovery of proteasome activity in PBMCs: generally returned to baseline
  Recovery of proteasome activity in whole blood: only partially recovered
[4]; whole blood and PBMCs, dose levels of 15 mg/m^2 and higher, 1 hour after dosing on day 1
  Proteasome inhibition after a single dose: > 75%
[4]; whole blood and PBMCs, highest dose groups, 1 h after the fifth dose
  Proteasome inhibition after the fifth consecutive day of dosing: > 90%
[5]
  autocrine- and cytokine-dependent proliferation: inhibited autocrine- and cytokine-dependent proliferation
[6]
  Time for serum concentrations to approach the limit of assay detection: ≤ 1 h

Reference: article PMC4019989 (Clinical cancer research : an official journal of the …, 2009)
